Activity calls are given as the source filed them.
Experiments:
[1] = molecular target: T1, DNA topoisomerase 1 (Homo sapiens) (UniProt P11387); test: Inhibition of human recombinant Top1 expressed in baculovirus-infected insect Sf9 cells using 3'-[32P]-end-labeled 117 bp DNA as substrate assessed as inhibition of DNA cleavage after 20 mins by PAGE analysis relative to 1 uM camptothecin
T1 sequence (whole entry): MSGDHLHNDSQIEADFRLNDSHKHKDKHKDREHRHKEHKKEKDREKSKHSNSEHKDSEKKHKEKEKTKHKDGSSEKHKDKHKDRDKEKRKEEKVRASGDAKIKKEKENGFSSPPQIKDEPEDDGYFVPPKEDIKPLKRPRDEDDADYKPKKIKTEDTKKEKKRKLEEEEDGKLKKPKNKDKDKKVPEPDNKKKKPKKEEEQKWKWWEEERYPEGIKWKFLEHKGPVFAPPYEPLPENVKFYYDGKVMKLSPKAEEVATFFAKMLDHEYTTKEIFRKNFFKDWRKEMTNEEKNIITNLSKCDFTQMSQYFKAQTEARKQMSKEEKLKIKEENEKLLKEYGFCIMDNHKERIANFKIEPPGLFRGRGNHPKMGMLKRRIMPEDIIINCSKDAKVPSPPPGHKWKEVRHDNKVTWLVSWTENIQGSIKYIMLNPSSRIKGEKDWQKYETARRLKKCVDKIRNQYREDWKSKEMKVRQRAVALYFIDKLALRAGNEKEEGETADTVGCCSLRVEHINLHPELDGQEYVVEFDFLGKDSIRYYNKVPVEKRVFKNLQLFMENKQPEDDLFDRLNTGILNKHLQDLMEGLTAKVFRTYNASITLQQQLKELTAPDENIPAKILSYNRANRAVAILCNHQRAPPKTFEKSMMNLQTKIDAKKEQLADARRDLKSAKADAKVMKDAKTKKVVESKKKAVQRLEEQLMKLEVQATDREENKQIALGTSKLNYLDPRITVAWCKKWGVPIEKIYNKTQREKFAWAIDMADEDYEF
In short: (§1)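 About 2 nM 3′-[32P]-end-labeled 117-bp DNA (Klenow fill-in with [α32P]dGTP) incubated with recombinant Top1 and compound for 20 min at room temperature. Stopped with 0.5% SDS, run on 20% denaturing PAGE, read by phosphorimager. Cleavage bands scored visually against 1 μM camptothecin on a 0 to +++++ scale.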

[2] = tested on: DU-145; test: Cytotoxicity against human DU145 cells; type: functional
In short: (§2)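 NCI-60 screen (NCI-DTP): one-dose prescreen at 10 μM, then five concentrations from 100 μM to 10 nM for compounds passing the cutoff. GI50 (50% growth inhibition) interpolated from the five-dose data. Single determination.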

[3] = tested on: SF-539; test: Cytotoxicity against human SF539 cells; type: functional; in short: as §2
[4] = tested on: SN12C; test: Cytotoxicity against human SN12C cells; type: functional; in short: as §2
[5] = Cytotoxicity against human OVCAR3 cells; type: functional; details: OVCAR-3; in short: as §2
[6] = tested on: MCF7; test: Cytotoxicity against human MCF7 cells; type: functional; in short: as §2
[7] = tested on: HOP-62; test: Cytotoxicity against human HOP62 cells; type: functional; in short: as §2
[8] = Cytotoxicity against human HCT116 cells; type: functional; details: HCT-116; in short: as §2
[9] = Cytotoxicity against human UACC62 cells; type: functional; details: UACC-62; in short: as §2
[10] = molecular target: Tyrosyl-DNA phosphodiesterase 1 (Homo sapiens, UniProt Q9NUW8); test: Inhibition of human recombinant TDP1 assessed as hydrolysis of N14Y to N14P after 15 mins by PAGE analysis
Sequence of Tyrosyl-DNA phosphodiesterase 1 (Q9NUW8 whole entry): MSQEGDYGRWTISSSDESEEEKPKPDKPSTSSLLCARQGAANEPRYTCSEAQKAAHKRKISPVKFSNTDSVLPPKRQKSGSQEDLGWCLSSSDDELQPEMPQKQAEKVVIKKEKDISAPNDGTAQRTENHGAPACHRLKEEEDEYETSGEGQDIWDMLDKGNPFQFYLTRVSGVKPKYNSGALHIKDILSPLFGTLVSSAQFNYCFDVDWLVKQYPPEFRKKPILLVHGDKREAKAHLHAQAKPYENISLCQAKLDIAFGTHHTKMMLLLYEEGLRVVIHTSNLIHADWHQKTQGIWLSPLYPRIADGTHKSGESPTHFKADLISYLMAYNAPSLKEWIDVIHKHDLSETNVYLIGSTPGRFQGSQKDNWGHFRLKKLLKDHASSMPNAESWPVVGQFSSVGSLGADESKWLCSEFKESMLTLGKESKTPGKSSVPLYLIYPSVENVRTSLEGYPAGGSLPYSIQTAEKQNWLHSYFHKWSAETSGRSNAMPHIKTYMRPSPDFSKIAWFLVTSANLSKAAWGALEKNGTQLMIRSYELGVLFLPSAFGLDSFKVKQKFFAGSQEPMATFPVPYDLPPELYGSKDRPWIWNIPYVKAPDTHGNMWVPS

[11] = molecular target: T1, DNA topoisomerase 1 (Homo sapiens); test: Inhibition of human recombinant Top1 expressed in baculovirus-infected insect Sf9 cells using 3'-[32P]-end-labeled 117 bp DNA as substrate assessed as inhibition of DNA cleavage after 20 mins by PAGE analysis; in short: as §1
[12] = molecular target: T1, DNA topoisomerase 1 (Homo sapiens); test: Poisoning activity at human recombinant Top1 expressed in baculovirus-infected insect Sf9 cells using 3'-[32P]-end-labeled 117 bp DNA as substrate assessed as delay in reversal of drug-enzyme-DNA cleavage complex formation at 1 uM measured over 10 mins by PAGE analysis
[13] = molecular target: T1, DNA topoisomerase 1 (Homo sapiens); test: Poisoning activity at human recombinant Top1 expressed in baculovirus-infected insect Sf9 cells using 3'-[32P]-end-labeled 117 bp DNA as substrate assessed as trapping of enzyme cleavage complex at 0.005 to 100 uM measured after 20 mins by PAGE analysis; in short: as §1

Row | Structure (SMILES) | inhibition [1] | GI50 [2] [nM] | GI50 [3] [nM] | GI50 [4] [nM] | GI50 [5] [nM] | GI50 [6] [nM] | GI50 [7] [nM] | GI50 [8] [nM] | GI50 [9] [nM] | IC50 [10] [nM] | inhibition [10] | inhibition [11] | Activity [12] | Activity [13]
1 | NCCCn1c2c(c3ccc([N+](=O)[O-])cc3c1=O)C(=O)c1c(O)cccc1-2 | 75% | 1200 | 1700 | 3400 | 2900 | 250 | 1900 | 470 | 2500 |  |  |  |  | 
2 | COc1cc2c(cc1O)C(=O)c1c-2n(CCCn2ccnc2)c(=O)c2cc(OC)c(OC)cc12 |  |  |  |  |  |  |  |  |  | > 111000 |  |  |  | 
3 | O=C1c2cc(O)ccc2-c2c1c1ccc([N+](=O)[O-])cc1c(=O)n2CCCn1ccnc1 | 75% | < 10 | < 10 | < 10 | 19 | < 10 | < 10 | < 10 | < 10 | > 111000 |  |  |  | 
4 | COc1cc2c(cc1O)C(=O)c1c-2n(CCCN)c(=O)c2cc([N+](=O)[O-])ccc12 | 50% | < 10 | < 10 | < 10 | 27 | < 10 | < 10 | < 10 | < 10 |  | Dose-dependent effect |  |  | 
5 | O=C1c2c(O)cccc2-c2c1c1ccc([N+](=O)[O-])cc1c(=O)n2CCCn1ccnc1 | 75% | 130 | 150 | 170 | 230 | 56 | 81 | 130 | 180 | > 111000 |  | Dose-dependent effect |  | 
6 | COc1cc2c(cc1O)C(=O)c1c-2n(CCCN2CCOCC2)c(=O)c2cc(OC)c(OC)cc12 |  |  |  |  |  |  |  |  |  | > 111000 |  |  |  | 
7 | O=C1c2c(O)cccc2-c2c1c1ccc([N+](=O)[O-])cc1c(=O)n2CCCN1CCOCC1 | 50% |  | 200 |  | 29000 | 64 | 12000 | 550 | 390 | > 111000 |  | Dose-dependent effect |  | 
8 | CC[C@@]1(O)C(=O)OCc2c1cc1n(c2=O)Cc2cc3ccccc3nc2-1 |  |  |  |  |  |  |  |  |  |  |  |  | inactive | 
9 | COc1cc2c(cc1O)-c1c(c3ccc([N+](=O)[O-])cc3c(=O)n1CCCN)C2=O | 50% | 430 | 660 | 450 | 1700 | 170 | 470 | 150 | 950 |  | Dose-dependent effect |  |  | 
10 | COc1cc2c(cc1O)C(=O)c1c-2n(CCCN2CCOCC2)c(=O)c2cc([N+](=O)[O-])ccc12 | 50% | < 10 | < 10 | < 10 |  | < 10 | < 10 | < 10 | < 10 | > 111000 | Dose-dependent effect |  |  | 
11 | NCCCn1c2c(c3ccc([N+](=O)[O-])cc3c1=O)C(=O)c1ccc(O)cc1-2 | 75% | 350 | 210 |  | 270 | 120 |  | 220 |  |  |  |  |  | 
12 | O=C1c2cc(O)ccc2-c2c1c1ccc([N+](=O)[O-])cc1c(=O)n2CCCBr | Active | < 10 | < 10 | < 10 | 23 | < 10 |  | < 10 | < 10 |  |  |  | Active | Active
13 | O=C1c2cc(O)ccc2-c2c1c1ccc([N+](=O)[O-])cc1c(=O)n2CCCN1CCOCC1 | Active | < 10 | < 10 | < 10 | < 10 | < 10 | < 10 | < 10 | < 10 | > 111000 |  |  |  | 
14 | COc1cc2c(cc1O)-c1c(c3cc(OC)c(OC)cc3c(=O)n1CCCn1ccnc1)C2=O |  |  |  |  |  |  |  |  |  | > 111000 |  |  |  | 
15 | O=C1c2ccc(O)cc2-c2c1c1ccc([N+](=O)[O-])cc1c(=O)n2CCCN1CCOCC1 | Active | 34 | 21 | 36 | 41 | < 10 | 25 | 26 | 20 | > 111000 |  | Dose-dependent effect |  | 
16 | O=C1c2cccc(O)c2-c2c1c1ccc([N+](=O)[O-])cc1c(=O)n2CCCn1ccnc1 | 75% |  |  |  |  |  |  |  |  | > 111000 |  |  |  | 
17 | COc1cc2c(cc1O)-c1c(c3ccc([N+](=O)[O-])cc3c(=O)n1CCCn1ccnc1)C2=O | 50% | 51 | 49 | 51 | 320 | 20 | 85 | 71 |  |  |  |  |  | 
18 | NCCCn1c2c(c3ccc([N+](=O)[O-])cc3c1=O)C(=O)c1cc(O)ccc1-2 | Active | 52 | 30 | 46 | 220 | 26 | 56 | 78 | 41 |  |  |  |  | 
19 | NCCCn1c2c(c3ccc([N+](=O)[O-])cc3c1=O)C(=O)c1cccc(O)c1-2 | 50% |  |  |  |  |  |  |  |  |  |  |  |  | 
20 | O=C1c2cccc(O)c2-c2c1c1ccc([N+](=O)[O-])cc1c(=O)n2CCCN1CCOCC1 | 50% |  |  |  |  |  |  |  |  | > 111000 |  |  |  | 
21 | COc1cc2c(cc1O)-c1c(c3ccc([N+](=O)[O-])cc3c(=O)n1CCCN1CCOCC1)C2=O | 50% | 110 | 130 | 63 | 720 | 35 | 79 |  | 39 | > 111000 |  |  |  | 
22 | COc1cc2c(cc1O)C(=O)c1c-2n(CCCn2ccnc2)c(=O)c2cc([N+](=O)[O-])ccc12 | 20% | < 10 | < 10 | < 10 | < 10 | < 10 | < 10 | < 10 | < 10 | > 111000 | Dose-dependent effect |  |  | 
23 | O=C1c2ccccc2-c2c1c1ccccc1c(=O)n2CCCNCCCNCCCn1c2c(c3ccccc3c1=O)C(=O)c1ccccc1-2 |  |  |  |  |  |  |  |  |  |  | Dose-dependent effect |  |  | 
24 | O=C1c2ccc(O)cc2-c2c1c1ccc([N+](=O)[O-])cc1c(=O)n2CCCn1ccnc1 | 75% | < 10 | < 10 | < 10 | 23 | < 10 |  | < 10 | < 10 | > 111000 |  | Dose-dependent effect |  | 

Reference: ChEMBL document CHEMBL3421537, “Synthesis and biological evaluation of nitrated 7-, 8-, 9-, and 10-hydroxyindenoisoquinolines as potential dual topoisomerase I (Top1)-tyrosyl-DNA phosphodiesterase I (TDP1) inhibitors” (J Med Chem, 2015)
